Measured values published in ChEMBL document CHEMBL2384952, “Synthesis, antifungal and cytotoxic activities of 2-aryl-3-((piperidin-1-yl)ethyl)thiazolidinones” (Eur J Med Chem, 2013).
≈ marks a conversion by molar mass, not a printed value.

Assays:
Candida albicans = assay: Antifungal activity against Candida albicans after 48 hrs by CLSI M27A3 broth microdilution method; type: functional
Procedure, shortened: (§1)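 Yeasts were kept on Sabouraud dextrose agar and subcultured at 35 °C for at least 2 days. They were suspended in saline to McFarland 0.5 and diluted in RPMI. Ten successive dilutions were made from a 1.6 mg/mL DMSO stock per CLSI broth microdilution, then incubated at 37 °C for 48 h. Growth was read visually against a growth-control well, and MIC is the lowest concentration inhibiting growth.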

Rhodotorula = assay: Antifungal activity against Rhodotorula species after 48 hrs by CLSI M27A3 broth microdilution method; type: functional; procedure, shortened: as §1
[1] = test system: Meyerozyma guilliermondii; assay: Antifungal activity against Candida guilliermondii after 48 hrs by CLSI M27A3 broth microdilution method; type: functional; procedure, shortened: as §1
Vero [2] = assay: Cytotoxicity against African green monkey Vero cells at 787 ug/mL by neutral red dye uptake assay relative to control; type: cell-based; conditions: chlorocebus sabaeus
Procedure, shortened: (§2)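 Vero cells (over 99% viable by trypan blue exclusion) were exposed to serial compound dilutions in E-MEM, with fresh E-MEM as negative control, for 72 h at 37 °C, 5% CO2. Cells were then given 3.3 mg/L neutral red for 2 h, and the dye was extracted with 50% ethanol/1% acetic acid. A540 was read, and viability was calculated as treated/control absorbance × 100.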

Trichosporon asahii = assay: Antifungal activity against Trichosporon asahii after 48 hrs by CLSI M27A3 broth microdilution method; type: functional; procedure, shortened: as §1
Vero [3] = assay: Cytotoxicity against African green monkey Vero cells at 394 ug/mL by neutral red dye uptake assay relative to control; type: cell-based; conditions: chlorocebus sabaeus; procedure, shortened: as §2
Candida parapsilosis = assay: Antifungal activity against Candida parapsilosis after 48 hrs by CLSI M27A3 broth microdilution method; type: functional; conditions: Lodderomyces parapsilosis; procedure, shortened: as §1
Vero [4] = assay: Cytotoxicity against African green monkey Vero cells at 3150 ug/mL by neutral red dye uptake assay relative to control; type: cell-based; conditions: chlorocebus sabaeus; procedure, shortened: as §2
Vero [5] = assay: Cytotoxicity against African green monkey Vero cells at 12.3 ug/mL by neutral red dye uptake assay relative to control; type: cell-based; conditions: chlorocebus sabaeus; procedure, shortened: as §2
Vero [6] = assay: Cytotoxicity against African green monkey Vero cells at 1575 ug/mL by neutral red dye uptake assay relative to control; type: cell-based; conditions: chlorocebus sabaeus; procedure, shortened: as §2
Vero [7] = assay: Cytotoxicity against African green monkey Vero cells at 98 ug/mL by neutral red dye uptake assay relative to control; type: cell-based; conditions: chlorocebus sabaeus; procedure, shortened: as §2
Papiliotrema laurentii = assay: Antifungal activity against Cryptococcus laurentii after 48 hrs by CLSI M27A3 broth microdilution method; type: functional; procedure, shortened: as §1
Vero [8] = assay: Cytotoxicity against African green monkey Vero cells at 197 ug/mL by neutral red dye uptake assay relative to control; type: cell-based; conditions: chlorocebus sabaeus; procedure, shortened: as §2
Vero [9] = assay: Cytotoxicity against African green monkey Vero cells at 25 ug/mL by neutral red dye uptake assay relative to control; type: cell-based; conditions: chlorocebus sabaeus; procedure, shortened: as §2
Geotrichum = assay: Antifungal activity against Geotrichum species after 48 hrs by CLSI M27A3 broth microdilution method; type: functional; procedure, shortened: as §1
Vero [10] = assay: Cytotoxicity against African green monkey Vero cells at 49 ug/mL by neutral red dye uptake assay relative to control; type: cell-based; conditions: chlorocebus sabaeus; procedure, shortened: as §2

SMILES	MFC (Candida albicans) [µg/mL]	MIC (Candida albicans) [µg/mL]	MFC (Rhodotorula) [µg/mL]	MIC (Rhodotorula) [µg/mL]	MFC [1] [µg/mL]	MIC [1] [µg/mL]	Cell viability (Vero [2]) [%]	MFC (Trichosporon asahii) [µg/mL]	MIC (Trichosporon asahii) [µg/mL]	Cell viability (Vero [3]) [%]	MFC (Candida parapsilosis) [µg/mL]	MIC (Candida parapsilosis) [µg/mL]	Cell viability (Vero [4]) [%]	Cell viability (Vero [5]) [%]	Cell viability (Vero [6]) [%]	Cell viability (Vero [7]) [%]	MFC (Papiliotrema laurentii) [µg/mL]	MIC (Papiliotrema laurentii) [µg/mL]	MFC (Geotrichum) [µg/mL]	MIC (Geotrichum) [µg/mL]	further results
O=C1CSC(c2ccc([N+](=O)[O-])cc2)N1CCN1CCCCC1 (centres undefined)	62 (≈ 185 µM)	62 (≈ 185 µM)	30 (≈ 89.4 µM)	30 (≈ 89.4 µM)	100 (≈ 298 µM)	100 (≈ 298 µM)	21	100 (≈ 298 µM)	100 (≈ 298 µM)	66	100 (≈ 298 µM)	100 (≈ 298 µM)	10	100	15	87	100 (≈ 298 µM)	100 (≈ 298 µM)	50 (≈ 149 µM)	50 (≈ 149 µM)	Cell viability (Vero [8]): 72%; Cell viability (Vero [9]): 100%; Cell viability (Vero [10]): 100%
COc1ccc(C2SCC(=O)N2CCN2CCCCC2)cc1 (centres undefined)	75 (≈ 234 µM)	75 (≈ 234 µM)	33.5 (≈ 105 µM)	33.5 (≈ 105 µM)	100 (≈ 312 µM)	100 (≈ 312 µM)	33	> 400	> 400	73	50 (≈ 156 µM)	50 (≈ 156 µM)	11	100	11	89	100 (≈ 312 µM)	100 (≈ 312 µM)	> 400	> 400	Cell viability (Vero [8]): 87%; Cell viability (Vero [9]): 100%; Cell viability (Vero [10]): 100%
O=C1CSC(c2cccc(Cl)c2)N1CCN1CCCCC1 (centres undefined)	62 (≈ 191 µM)	62 (≈ 191 µM)	25 (≈ 77 µM)	25 (≈ 77 µM)	100 (≈ 308 µM)	100 (≈ 308 µM)	31	100 (≈ 308 µM)	100 (≈ 308 µM)	45	100 (≈ 308 µM)	100 (≈ 308 µM)	15	100	20	100	100 (≈ 308 µM)	100 (≈ 308 µM)	50 (≈ 154 µM)	50 (≈ 154 µM)	Cell viability (Vero [8]): 77%; Cell viability (Vero [9]): 100%; Cell viability (Vero [10]): 100%
O=C1CSC(c2ccc(Cl)cc2)N1CCN1CCCCC1 (centres undefined)	62 (≈ 191 µM)	62 (≈ 191 µM)	50 (≈ 154 µM)	50 (≈ 154 µM)	100 (≈ 308 µM)	100 (≈ 308 µM)	15	50 (≈ 154 µM)	50 (≈ 154 µM)	28	100 (≈ 308 µM)	100 (≈ 308 µM)	11	90	13	74	100 (≈ 308 µM)	100 (≈ 308 µM)	50 (≈ 154 µM)	50 (≈ 154 µM)	Cell viability (Vero [8]): 68%; Cell viability (Vero [9]): 84%; Cell viability (Vero [10]): 84%
O=C1CSC(c2ccccc2[N+](=O)[O-])N1CCN1CCCCC1 (centres undefined)	55 (≈ 164 µM)	55 (≈ 164 µM)	25 (≈ 74.5 µM)	25 (≈ 74.5 µM)	25 (≈ 74.5 µM)	25 (≈ 74.5 µM)	100	100 (≈ 298 µM)	100 (≈ 298 µM)	100	50 (≈ 149 µM)	50 (≈ 149 µM)	30	100	24	100	100 (≈ 298 µM)	100 (≈ 298 µM)	25 (≈ 74.5 µM)	25 (≈ 74.5 µM)	Cell viability (Vero [8]): 100%; Cell viability (Vero [9]): 100%; Cell viability (Vero [10]): 100%
O=C1CSC(c2cccc(O)c2)N1CCN1CCCCC1 (centres undefined)	81 (≈ 264 µM)	81 (≈ 264 µM)	33.5 (≈ 109 µM)	33.5 (≈ 109 µM)	100 (≈ 326 µM)	100 (≈ 326 µM)	60	> 400	> 400	100	67 (≈ 219 µM)	67 (≈ 219 µM)	11	100	13	100	100 (≈ 326 µM)	100 (≈ 326 µM)	> 400	> 400	Cell viability (Vero [8]): 100%; Cell viability (Vero [9]): 100%; Cell viability (Vero [10]): 100%
O=C1CSC(c2ccc(O)cc2)N1CCN1CCCCC1 (centres undefined)	100 (≈ 326 µM)	100 (≈ 326 µM)	25 (≈ 81.6 µM)	25 (≈ 81.6 µM)	100 (≈ 326 µM)	100 (≈ 326 µM)	57	50 (≈ 163 µM)	50 (≈ 163 µM)	76	100 (≈ 326 µM)	100 (≈ 326 µM)	10	100	12	94	100 (≈ 326 µM)	100 (≈ 326 µM)	50 (≈ 163 µM)	50 (≈ 163 µM)	Cell viability (Vero [8]): 87%; Cell viability (Vero [9]): 100%; Cell viability (Vero [10]): 96%
COc1cccc(C2SCC(=O)N2CCN2CCCCC2)c1 (centres undefined)	100 (≈ 312 µM)	100 (≈ 312 µM)	33.5 (≈ 105 µM)	33.5 (≈ 105 µM)	100 (≈ 312 µM)	100 (≈ 312 µM)	19	> 400	> 400	57	100 (≈ 312 µM)	100 (≈ 312 µM)	6	100	11	84	100 (≈ 312 µM)	100 (≈ 312 µM)	> 400	> 400	Cell viability (Vero [8]): 66%; Cell viability (Vero [9]): 97%; Cell viability (Vero [10]): 90%
Cc1ccc(C2SCC(=O)N2CCN2CCCCC2)cc1 (centres undefined)	62 (≈ 204 µM)	62 (≈ 204 µM)	37.5 (≈ 123 µM)	37.5 (≈ 123 µM)	100 (≈ 328 µM)	100 (≈ 328 µM)	17	50 (≈ 164 µM)	50 (≈ 164 µM)	51	100 (≈ 328 µM)	100 (≈ 328 µM)	12	100	13	100	66 (≈ 217 µM)	66 (≈ 217 µM)	100 (≈ 328 µM)	100 (≈ 328 µM)	Cell viability (Vero [8]): 85%; Cell viability (Vero [9]): 100%; Cell viability (Vero [10]): 100%
O=C1CSC(c2c(Cl)cccc2Cl)N1CCN1CCCCC1 (centres undefined)	75 (≈ 209 µM)	75 (≈ 209 µM)	30 (≈ 83.5 µM)	30 (≈ 83.5 µM)	200 (≈ 557 µM)	200 (≈ 557 µM)	11	50 (≈ 139 µM)	50 (≈ 139 µM)	32	100 (≈ 278 µM)	100 (≈ 278 µM)	7	100	10	76	200 (≈ 557 µM)	200 (≈ 557 µM)	50 (≈ 139 µM)	50 (≈ 139 µM)	Cell viability (Vero [8]): 75%; Cell viability (Vero [9]): 100%; Cell viability (Vero [10]): 100%
OC(Cn1cncn1)(Cn1cncn1)c1ccc(F)cc1F [FLUCONAZOLE]	1 (≈ 3.27 µM)	1 (≈ 3.27 µM)	26.5 (≈ 86.5 µM)	26.5 (≈ 86.5 µM)	16 (≈ 52.2 µM)	16 (≈ 52.2 µM)		1 (≈ 3.27 µM)	1 (≈ 3.27 µM)		1 (≈ 3.27 µM)	1 (≈ 3.27 µM)					1 (≈ 3.27 µM)	1 (≈ 3.27 µM)	8 (≈ 26.1 µM)	8 (≈ 26.1 µM)	
